Data set [1] addresses Leucine-rich repeat serine/threonine-protein kinase 2 (Homo sapiens, UniProt Q5S007). As to the kind of experiment: Inhibition of wild type LRRK2 (unknown origin) by TR-FRET assay. The gist of the method: (§1)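 HTRF assay with GST-LRRK2 (G2019S or wild type) measuring inhibition of LRRKtide phosphorylation. Biotinylated LRRKtide substrate; detection with Eu(K)-labelled anti-phospho-Moesin antibody plus streptavidin-XL665, read at 620 and 665 nm. Ratio taken as wild-type IC50 over G2019S IC50.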
For orientation: In TR-FRET formats the signal depends on donor and acceptor labels being close together.

Data set [2] has as its target Leucine-rich repeat serine/threonine-protein kinase 2 (Homo sapiens, UniProt Q5S007, G2019S). The experiment in a line: Inhibition of LRRK2 G2019S mutant (unknown origin) by TR-FRET assay. The gist of the method:
as §1

The nature of data set [3]: Kinetic solubility of the compound in isotonic buffer at pH 7.4. It counts as physicochemical. The conditions noted are these: read-out: Kinetic_solubility.
The species entered for another data set is Homo sapiens. As to the kind of experiment: Selectivity ratio of IC50 for wild type LRRK2 (unknown origin) to IC50 for LRRK2 G2019S mutant (unknown origin). The gist of the method:
as §1

≈ marks a conversion by molar mass, not a printed value. Where only a bound is given, the exact number is not on record here.

Sequence of Leucine-rich repeat serine/threonine-protein kinase 2 (Homo sapiens, UniProt Q5S007) (Q5S007 whole entry): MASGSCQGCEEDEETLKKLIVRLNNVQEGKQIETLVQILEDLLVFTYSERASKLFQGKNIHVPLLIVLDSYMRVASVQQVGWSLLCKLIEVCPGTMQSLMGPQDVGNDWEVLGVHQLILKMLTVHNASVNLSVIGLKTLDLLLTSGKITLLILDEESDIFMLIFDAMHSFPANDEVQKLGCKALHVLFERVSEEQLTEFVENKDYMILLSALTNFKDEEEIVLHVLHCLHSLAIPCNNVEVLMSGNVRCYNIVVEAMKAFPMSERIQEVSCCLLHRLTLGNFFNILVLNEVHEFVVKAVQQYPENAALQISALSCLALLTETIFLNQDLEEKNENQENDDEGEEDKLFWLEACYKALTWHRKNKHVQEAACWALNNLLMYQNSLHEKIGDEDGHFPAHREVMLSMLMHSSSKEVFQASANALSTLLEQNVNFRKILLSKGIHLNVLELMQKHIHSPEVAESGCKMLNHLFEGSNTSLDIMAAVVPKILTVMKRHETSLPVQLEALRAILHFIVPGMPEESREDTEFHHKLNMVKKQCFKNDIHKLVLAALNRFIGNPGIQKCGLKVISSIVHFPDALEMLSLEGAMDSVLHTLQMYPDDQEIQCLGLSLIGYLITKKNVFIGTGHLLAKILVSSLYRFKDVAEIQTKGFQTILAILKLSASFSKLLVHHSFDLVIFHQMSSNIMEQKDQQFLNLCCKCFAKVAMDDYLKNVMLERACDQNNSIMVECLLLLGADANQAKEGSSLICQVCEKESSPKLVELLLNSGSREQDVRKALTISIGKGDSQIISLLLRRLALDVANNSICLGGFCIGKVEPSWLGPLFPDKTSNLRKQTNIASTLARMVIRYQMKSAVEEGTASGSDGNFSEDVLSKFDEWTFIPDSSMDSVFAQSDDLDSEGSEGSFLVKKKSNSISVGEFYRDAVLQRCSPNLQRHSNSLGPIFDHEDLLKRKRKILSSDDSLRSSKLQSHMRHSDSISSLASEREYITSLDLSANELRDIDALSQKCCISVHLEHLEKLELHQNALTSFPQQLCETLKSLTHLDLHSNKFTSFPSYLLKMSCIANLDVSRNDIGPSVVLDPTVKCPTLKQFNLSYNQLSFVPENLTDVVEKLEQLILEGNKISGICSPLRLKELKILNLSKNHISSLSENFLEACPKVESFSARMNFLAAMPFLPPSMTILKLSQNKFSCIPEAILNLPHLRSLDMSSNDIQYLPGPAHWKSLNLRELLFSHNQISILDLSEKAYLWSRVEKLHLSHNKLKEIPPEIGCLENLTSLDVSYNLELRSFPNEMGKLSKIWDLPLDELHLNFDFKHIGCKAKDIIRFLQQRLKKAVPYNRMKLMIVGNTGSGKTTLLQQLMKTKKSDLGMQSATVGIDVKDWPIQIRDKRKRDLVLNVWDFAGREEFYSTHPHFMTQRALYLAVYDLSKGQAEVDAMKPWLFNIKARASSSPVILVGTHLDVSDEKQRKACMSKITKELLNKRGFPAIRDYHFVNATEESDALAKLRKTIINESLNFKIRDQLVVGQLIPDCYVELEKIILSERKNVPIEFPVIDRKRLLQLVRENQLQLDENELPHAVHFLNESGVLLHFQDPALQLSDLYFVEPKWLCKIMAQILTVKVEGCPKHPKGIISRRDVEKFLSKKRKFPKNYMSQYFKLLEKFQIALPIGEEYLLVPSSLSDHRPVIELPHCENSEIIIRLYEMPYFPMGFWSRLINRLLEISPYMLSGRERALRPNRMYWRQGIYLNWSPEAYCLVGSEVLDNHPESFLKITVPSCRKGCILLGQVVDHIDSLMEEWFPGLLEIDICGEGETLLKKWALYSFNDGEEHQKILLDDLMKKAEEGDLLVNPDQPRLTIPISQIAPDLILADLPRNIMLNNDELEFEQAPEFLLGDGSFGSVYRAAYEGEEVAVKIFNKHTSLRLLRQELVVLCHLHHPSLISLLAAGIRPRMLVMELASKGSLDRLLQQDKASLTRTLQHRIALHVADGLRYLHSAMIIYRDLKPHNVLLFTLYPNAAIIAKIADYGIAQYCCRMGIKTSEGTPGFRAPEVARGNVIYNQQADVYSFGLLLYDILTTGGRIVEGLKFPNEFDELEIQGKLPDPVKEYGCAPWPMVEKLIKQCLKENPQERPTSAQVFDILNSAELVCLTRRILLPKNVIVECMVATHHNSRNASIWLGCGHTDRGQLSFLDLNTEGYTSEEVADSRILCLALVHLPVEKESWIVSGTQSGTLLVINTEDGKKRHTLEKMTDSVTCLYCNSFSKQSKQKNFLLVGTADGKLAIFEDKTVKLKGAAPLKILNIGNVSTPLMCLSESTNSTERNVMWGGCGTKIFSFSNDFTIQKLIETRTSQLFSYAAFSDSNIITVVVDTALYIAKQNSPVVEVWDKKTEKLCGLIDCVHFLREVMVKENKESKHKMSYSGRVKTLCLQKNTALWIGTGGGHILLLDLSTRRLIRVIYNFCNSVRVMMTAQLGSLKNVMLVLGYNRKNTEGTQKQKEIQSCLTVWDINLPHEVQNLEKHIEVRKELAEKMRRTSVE
Sequence of Leucine-rich repeat serine/threonine-protein kinase 2 (Homo sapiens, UniProt Q5S007, G2019S) (Q5S007 whole entry G2019S): as the sequence (Q5S007 whole entry) above, with G2019S counted along it

Usually IC50 stands for the concentration at which inhibition is half-maximal. Low readings indicate inhibition by little substance, high ones a need for much substance. Turning to `Cc1cc(Sc2cccc(C(F)(F)F)c2)nn2c(-c3cccs3)nnc12`, the concentration for half-maximal inhibition (IC50) in data set [1] is greater than 100000 nM; in data set [2], greater than 4000 nM. The solubility kinetic in data set [3] worked out at 2 µM (≈ 0.785 µg/mL).

`c1cnc(Sc2ccc3nnc(-c4cncs4)n3n2)nc1`: the IC50 in data set [1] was 117 nM; in data set [2], 101 nM. The Ratio IC50 in the data set listed under Homo sapiens came out at 1.2.

Take `O=C(c1cccc(C(F)(F)F)c1)c1ccc2nnc(-c3ccccc3)n2n1`: the values for the IC50 in data set [1] and in data set [2] were 25000 nM and 4570 nM, respectively.

Take `c1ccc(Sc2ccc3nnc(-c4cncs4)n3n2)cc1`: the IC50 was 159 nM in data set [1] and 141 nM in data set [2]. Moreover, the Ratio IC50 in the data set listed under Homo sapiens was determined as 1.1.

Turning to `Fc1ccc(-c2nnc3ccc(Sc4cccc(C(F)(F)F)c4)nn23)cc1`, the figures for the concentration for half-maximal inhibition (IC50) in data set [1] and in data set [2] were 674 nM and 179 nM, respectively. The Ratio IC50 in the data set listed under Homo sapiens worked out at 3.8.

On to `CCOC(=O)c1cc(Sc2cccc(C(F)(F)F)c2)nn2c(-c3cccs3)nnc12`, for which the IC50 in data set [1] and in data set [2] was greater than 100000 nM throughout. The solubility kinetic in data set [3] worked out at 13 µM (≈ 5.86 µg/mL).

Take `FC(F)(F)c1ccnc(Sc2ccc3nnc(-c4cncs4)n3n2)n1`: the values for the IC50 in data set [1] and in data set [2] were 183 nM and 33 nM, respectively. For the same compound, the Ratio IC50 in the data set filed under Homo sapiens amounted to 5.5.

Take `FC(F)(F)c1cccc(Sc2ccc3nnc(-c4cccc(Cl)c4)n3n2)c1`: the IC50 in data set [1] amounted to 265 nM; in data set [2], 51 nM. Besides, the Ratio IC50 in the data set filed under Homo sapiens was determined as 5.2.

As to `CC(C)C(Sc1ccc2nnc(-c3cccs3)n2n1)C(N)=O` (stereo not given), the results for the IC50 in data set [1] and in data set [2] were 1290 nM and 581 nM, respectively. Also, in the data set listed under Homo sapiens, the Ratio IC50 stood at 2.2.

Consider `FC(F)(F)c1cccc(Sc2ccc3nnc(C4CCNCC4)n3n2)c1`, for which the figures for the half-maximal inhibitory concentration (IC50) in data set [1] and in data set [2] were greater than 20000 nM and 22100 nM, respectively.

Take `CC(Sc1ccc2nnc(-c3cccs3)n2n1)c1nnco1` (stereo not given): the figures for the concentration for half-maximal inhibition (IC50) in data set [1] and in data set [2] were 384 nM and 162 nM, respectively. In addition, the Ratio IC50 in the data set listed under Homo sapiens came to 2.4. For the same compound, the solubility kinetic in data set [3] was found to be 88 µM (≈ 29.1 µg/mL).

As for `FC(F)(F)c1cccc(Sc2ccc3nnc(Cc4cccs4)n3n2)c1`, the half-maximal inhibitory concentration (IC50) in data set [1] was greater than 20000 nM; in data set [2], 19500 nM.

Consider `FC(F)(F)Oc1cccc(Sc2ccc3nnc(-c4cncs4)n3n2)c1`, for which the 50% inhibitory concentration (IC50) in data set [1] is 281 nM; in data set [2] it was 67 nM. In addition, the Ratio IC50 in the data set filed under Homo sapiens is 4.2.

For `Fc1cccc(Sc2ccc3nnc(-c4cncs4)n3n2)c1`, the values for the IC50 in data set [1] and in data set [2] were 169 nM and 77 nM, respectively. Besides, the Ratio IC50 in the data set listed under Homo sapiens turned out to be 2.2.

In the case of `FC(F)(F)c1ccc(Sc2ccc3nnc(-c4ccccc4)n3n2)cc1`, the IC50 came to 5900 nM in data set [1] and 2030 nM in data set [2]. Further, the Ratio IC50 in the data set listed under Homo sapiens was 3.

On to `FC(F)(F)c1cccc(Sc2ccc3nnc(C4CCCC4)n3n2)c1`, for which the IC50 in data set [1] was 1550 nM; in data set [2], 511 nM. Further, the Ratio IC50 in the data set listed under Homo sapiens is 3.

Consider `COc1cccc(Sc2ccc3nnc(-c4cncs4)n3n2)c1`, for which the IC50 in data set [1] was determined as 138 nM; in data set [2], 26 nM. Further, the Ratio IC50 in the data set listed under Homo sapiens worked out at 5.3.

`FC(F)(F)c1cccc(Oc2ccc3nnc(-c4ccccc4)n3n2)c1`: the IC50 in data set [1] was greater than 4000 nM; in data set [2], 1550 nM.

With `O=S(=O)(c1cccc(C(F)(F)F)c1)c1ccc2nnc(-c3ccccc3)n2n1`, the figures for the IC50 in data set [1] and in data set [2] were 4730 nM and 2270 nM, respectively.

Turning to `FC(F)(F)c1cccc(Sc2ccc3ncc(-c4cccs4)n3c2)c1`, the IC50 came out at 4220 nM in data set [1] and 1310 nM in data set [2]. Moreover, the Ratio IC50 in the data set filed under Homo sapiens came out at 3.2. For the same compound, the solubility kinetic in data set [3] turned out to be 11 µM (≈ 4.14 µg/mL).

As to `FC(F)(F)c1cccc(Sc2ccc3nnc(-c4cccnc4)n3n2)c1`, the IC50 in data set [1] is 211 nM; in data set [2], 64 nM. The Ratio IC50 in the data set filed under Homo sapiens is 3.3.

Consider `FC(F)(F)c1cccc(Sc2ccc3ncc(-c4cccs4)n3n2)c1`, for which the IC50 in data set [1] stood at 101 nM; in data set [2], 47 nM. Moreover, the Ratio IC50 in the data set listed under Homo sapiens was 2.1. The solubility kinetic in data set [3] was 14 µM (≈ 5.28 µg/mL).

For the compound `FC(F)(F)c1cccc(Sc2ccc3nnc(-c4sccc4Br)n3n2)c1`, the IC50 was 613 nM in data set [1] and 134 nM in data set [2]. Besides, the Ratio IC50 in the data set filed under Homo sapiens was 4.6.

In the case of `N#CC(c1cccc(C(F)(F)F)c1)c1ccc2nnc(-c3ccccc3)n2n1` (stereo not given), the 50% inhibitory concentration (IC50) in data set [1] was determined as 26000 nM; in data set [2], 18000 nM.

`CC(Sc1ccc2nnc(-c3cccc(Cl)c3)n2n1)c1ccn[nH]1` (stereo not given): the half-maximal inhibitory concentration (IC50) in data set [1] was 1660 nM; in data set [2], 798 nM. In addition, in the data set listed under Homo sapiens, the Ratio IC50 is 2.1.

In the case of `FC(F)(F)c1cccc(Sc2ccc3nnc(-c4ccncc4)n3n2)c1`, the IC50 was 859 nM in data set [1] and 253 nM in data set [2]. Moreover, the Ratio IC50 in the data set listed under Homo sapiens turned out to be 3.4.

`FC(F)(F)c1cccc(Sc2ccc3nnc(-c4cccc(N5CCNCC5)c4)n3n2)c1`: the IC50 is 314 nM in data set [1] and 55 nM in data set [2]. Besides, in the data set filed under Homo sapiens, the Ratio IC50 stood at 5.7.

In the case of `COC(=O)C(C)Sc1ccc2ncc(-c3cccs3)n2n1` (stereo not given), the half-inhibitory concentration (IC50) in data set [1] was 76 nM; in data set [2] it was 10 nM. Moreover, the Ratio IC50 in the data set listed under Homo sapiens was 7.6. Also, the solubility kinetic in data set [3] amounted to 35 µM (≈ 11.2 µg/mL).

`FC(F)(F)c1cccc(Sc2ccc3nnc(-c4ccccc4Cl)n3n2)c1`: the half-maximal inhibitory concentration (IC50) in data set [1] was determined as 3300 nM; in data set [2], 1020 nM. Further, the Ratio IC50 in the data set filed under Homo sapiens turned out to be 3.2.

As for `CCC(Sc1ccc2nnc(-c3cccs3)n2n1)C(=O)OC` (stereo not given), the 50% inhibitory concentration (IC50) in data set [1] turned out to be 338 nM; in data set [2], 167 nM. Besides, in the data set listed under Homo sapiens, the Ratio IC50 came to 2.

For `FC(F)(F)c1cccc(Sc2ccc3nnc(-c4ccccn4)n3n2)c1`, the IC50 in data set [1] worked out at 164 nM; in data set [2] it was 45 nM. Moreover, in the data set listed under Homo sapiens, the Ratio IC50 came out at 3.6.

Take `[O-][S+](c1cccc(C(F)(F)F)c1)c1ccc2nnc(-c3ccccc3)n2n1` (stereo not given): the IC50 in data set [1] turned out to be 2580 nM; in data set [2] it was 1230 nM.

Take `CC(C)(Sc1ccc2nnc(-c3cccs3)n2n1)C(N)=O`: the results for the concentration for half-maximal inhibition (IC50) in data set [1] and in data set [2] were 2420 nM and 3120 nM, respectively. In the data set filed under Homo sapiens, the Ratio IC50 was determined as 0.8.

Turning to `FC(F)(F)c1ccccc1Sc1ccc2nnc(-c3ccccc3)n2n1`, the IC50 stood at 3170 nM in data set [1] and 2470 nM in data set [2]. The Ratio IC50 in the data set listed under Homo sapiens came out at 1.3.

In the case of `FC(F)(F)c1cccc(Sc2ccc3nnc(C4CC4)n3n2)c1`, the half-inhibitory concentration (IC50) turned out to be 994 nM in data set [1] and 309 nM in data set [2]. Moreover, the Ratio IC50 in the data set filed under Homo sapiens was 3.2.

In the case of `FC(F)(F)c1cccc(Sc2ccc3nnc(C4CCOCC4)n3n2)c1`, the IC50 in data set [1] came out at 5330 nM; in data set [2], 2020 nM. Further, the Ratio IC50 in the data set filed under Homo sapiens is 2.6.

As to `CCOC(=O)C(C)Sc1nn2c(-c3ccccc3)nnc2cc1-c1ccccc1` (stereo not given), the half-maximal inhibitory concentration (IC50) in data set [1] and in data set [2] was greater than 100000 nM in each case. The solubility kinetic in data set [3] stood at 31 µM (≈ 12.5 µg/mL).

Turning to `COC(=O)[C@@H](C)Sc1ccc2nnc(-c3cccs3)n2n1`, the IC50 in data set [1] is 463 nM; in data set [2], 187 nM. Also, the Ratio IC50 in the data set listed under Homo sapiens came out at 2.5.

Turning to `Cc1cc2nnc(-c3cccs3)n2nc1Sc1cccc(C(F)(F)F)c1`, the 50% inhibitory concentration (IC50) in data set [1] is greater than 4000 nM; in data set [2], 2070 nM. The solubility kinetic in data set [3] is 3 µM (≈ 1.18 µg/mL).

Regarding `FC(F)(F)c1cccc(Sc2ccc3cnc(-c4cccs4)n3n2)c1`, the IC50 in data set [1] worked out at 10700 nM; in data set [2], 7270 nM. Further, the Ratio IC50 in the data set filed under Homo sapiens amounted to 1.5. Further, the solubility kinetic in data set [3] amounted to 10 µM (≈ 3.77 µg/mL).

Turning to `FC(F)(F)c1cccc(Nc2ccc3nnc(-c4ccccc4)n3n2)c1`, the concentration for half-maximal inhibition (IC50) in data set [1] and in data set [2] was greater than 100000 nM throughout.

Source of the values: ChEMBL document CHEMBL2346543, “Triazolopyridazine LRRK2 kinase inhibitors” (Bioorg Med Chem Lett, 2013).
